Key:
Histone deacetylase 1 = Histone deacetylase 1 (Homo sapiens, UniProt Q13547); assay: Inhibition of recombinant human C-terminal FLAG/His-tagged HDAC1 expressed in baculovirus infected Sf9 insect cells using HDAC substrate 3 measured after 30 mins by fluorescence assay
[1] = Substrate activity at PYSOCA in human CMEC/D3 cells assessed as transporter-mediated drug uptake measured for 2 mins at 37degC in presence of memantine; format: ADME, cell-based
[2] = Substrate activity at PYSOCA in human CMEC/D3 cells assessed as transporter-mediated drug uptake measured for 2 mins at 37degC in presence of decynium-22; format: ADME, cell-based
[3] = Substrate activity at PYSOCA in human CMEC/D3 cells assessed as transporter-mediated drug uptake measured for 2 mins at 37degC in presence of diphenhydramine; format: ADME, cell-based
Method in brief: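 Uptake by hCMEC/D3 cells was measured at various substrate concentrations, at 37 °C for 2 min, with or without diphenhydramine (100 µM). Data were analysed by Michaelis-Menten and Lineweaver-Burk plots using nonlinear least-squares regression (Eqs. 1 and 2). Mean ± S.E., n = 4.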

[4] = Substrate activity at PYSOCA in human CMEC/D3 cells assessed as transporter-mediated drug uptake measured for 2 mins at 37degC in presence of L-carnitine; format: ADME, cell-based
[5] = biological target: Histone deacetylase 5 (Homo sapiens) (UniProt Q9UQL6); assay: Inhibition of human recombinant HDAC5 expressed in baculovirus infected insect cells at 30 uM using HDAC class 2a substrate measured after 30 mins by fluorescence assay relative to control
Sequence of Histone deacetylase 5 (Homo sapiens) (Q9UQL6 whole entry): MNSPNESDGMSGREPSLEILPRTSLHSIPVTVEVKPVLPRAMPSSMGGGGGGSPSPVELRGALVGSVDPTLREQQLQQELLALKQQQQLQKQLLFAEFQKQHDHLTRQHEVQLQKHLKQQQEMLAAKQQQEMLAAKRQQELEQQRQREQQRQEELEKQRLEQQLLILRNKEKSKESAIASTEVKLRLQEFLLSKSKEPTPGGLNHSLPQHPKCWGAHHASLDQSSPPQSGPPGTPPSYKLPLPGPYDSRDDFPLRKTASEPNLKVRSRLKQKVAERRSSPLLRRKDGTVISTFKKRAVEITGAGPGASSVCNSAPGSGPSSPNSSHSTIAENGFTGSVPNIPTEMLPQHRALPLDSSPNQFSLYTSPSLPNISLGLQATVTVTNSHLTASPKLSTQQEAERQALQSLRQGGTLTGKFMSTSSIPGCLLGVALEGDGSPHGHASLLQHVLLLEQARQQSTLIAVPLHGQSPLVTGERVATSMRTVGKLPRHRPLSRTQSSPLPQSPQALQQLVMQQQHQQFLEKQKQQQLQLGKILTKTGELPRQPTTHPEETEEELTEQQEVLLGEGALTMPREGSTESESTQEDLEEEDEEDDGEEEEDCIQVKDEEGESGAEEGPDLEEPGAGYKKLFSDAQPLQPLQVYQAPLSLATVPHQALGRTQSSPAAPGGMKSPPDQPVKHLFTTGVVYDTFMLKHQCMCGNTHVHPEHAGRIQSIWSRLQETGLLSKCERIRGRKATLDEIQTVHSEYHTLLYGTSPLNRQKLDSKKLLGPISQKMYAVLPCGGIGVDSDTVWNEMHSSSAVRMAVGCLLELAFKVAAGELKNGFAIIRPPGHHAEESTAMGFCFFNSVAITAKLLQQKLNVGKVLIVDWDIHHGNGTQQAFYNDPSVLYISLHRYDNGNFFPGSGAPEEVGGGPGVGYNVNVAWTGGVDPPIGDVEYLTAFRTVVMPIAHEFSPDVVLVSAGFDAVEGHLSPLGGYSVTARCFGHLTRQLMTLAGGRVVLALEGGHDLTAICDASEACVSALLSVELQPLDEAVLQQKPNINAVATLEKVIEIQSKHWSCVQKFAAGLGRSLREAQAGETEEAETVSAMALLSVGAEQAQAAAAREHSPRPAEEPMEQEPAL

[6] = Substrate activity at PYSOCA in human CMEC/D3 cells assessed as transporter-mediated drug uptake measured for 2 mins at 37degC in presence of varenicline; format: ADME, cell-based
[7] = biological target: Histone deacetylase 9 (Homo sapiens) (UniProt Q9UKV0); assay: Inhibition of recombinant human C-terminal His-tagged HDAC9 (604 to 1066 residues) expressed in baculovirus infected insect cells at 30 uM using HDAC class 2a substrate measured after 30 mins by fluorescence assay relative to control
Sequence of Histone deacetylase 9 (Homo sapiens) (Q9UKV0 whole entry, the tested form may be a part): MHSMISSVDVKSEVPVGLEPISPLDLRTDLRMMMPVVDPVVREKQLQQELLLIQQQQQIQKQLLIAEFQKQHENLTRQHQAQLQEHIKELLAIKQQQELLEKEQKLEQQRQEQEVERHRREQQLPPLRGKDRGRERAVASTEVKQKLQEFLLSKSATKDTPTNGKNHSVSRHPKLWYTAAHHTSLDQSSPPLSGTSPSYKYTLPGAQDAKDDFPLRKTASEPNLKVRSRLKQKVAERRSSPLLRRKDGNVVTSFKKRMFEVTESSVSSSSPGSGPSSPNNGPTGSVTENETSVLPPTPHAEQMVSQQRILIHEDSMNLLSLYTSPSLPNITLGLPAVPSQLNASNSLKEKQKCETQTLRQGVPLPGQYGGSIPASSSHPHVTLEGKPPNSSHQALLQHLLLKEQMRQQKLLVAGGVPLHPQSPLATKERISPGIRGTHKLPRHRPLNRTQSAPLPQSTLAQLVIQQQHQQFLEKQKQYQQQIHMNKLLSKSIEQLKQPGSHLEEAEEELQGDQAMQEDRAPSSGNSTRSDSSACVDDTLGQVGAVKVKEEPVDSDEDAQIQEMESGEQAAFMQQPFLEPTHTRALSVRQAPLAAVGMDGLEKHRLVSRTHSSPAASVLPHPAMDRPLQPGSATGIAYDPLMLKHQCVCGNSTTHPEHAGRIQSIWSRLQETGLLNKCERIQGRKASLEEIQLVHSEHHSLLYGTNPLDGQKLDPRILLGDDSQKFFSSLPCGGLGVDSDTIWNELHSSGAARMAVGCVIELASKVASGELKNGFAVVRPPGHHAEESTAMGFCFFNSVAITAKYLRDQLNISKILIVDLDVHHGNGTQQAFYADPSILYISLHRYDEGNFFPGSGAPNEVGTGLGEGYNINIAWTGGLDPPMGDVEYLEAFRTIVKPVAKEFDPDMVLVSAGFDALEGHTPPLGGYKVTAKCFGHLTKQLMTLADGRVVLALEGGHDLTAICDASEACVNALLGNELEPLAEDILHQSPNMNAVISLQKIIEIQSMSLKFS

[8] = Substrate activity at PYSOCA in human CMEC/D3 cells assessed as transporter-mediated drug uptake measured for 1 min at 37degC in presence of NH4Cl under intracellular acidification condition; format: ADME, cell-based
Method in brief: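 hCMEC/D3 cells were pretreated in transport buffer with or without 30 mM NH4Cl. Uptake was then measured at 37 °C for 1 min with or without 30 mM NH4Cl (Control, Pre and Acute conditions). Mean ± S.E., n = 4.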

[9] = Substrate activity at PYSOCA in human CMEC/D3 cells assessed as transporter-mediated drug uptake clearance assessed per mg protein at 4degC measured up to 10 mins; format: ADME, cell-based
Method in brief: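 Uptake by hCMEC/D3 cells followed over time at 37 °C or 4 °C. Clearance was calculated from the initial linear slope, expressed per mg protein. Mean ± S.E., n = 4.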

[10] = Substrate activity at PYSOCA in human CMEC/D3 cells assessed as transporter-mediated drug uptake measured for 2 mins at 37degC in presence of metabolic inhibitor NaN3; format: ADME, cell-based
Method in brief: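 To deplete cellular ATP, hCMEC/D3 cells were pretreated with 0.1% NaN3 for 20 min. Uptake was then measured at 37 °C for 2 min. Mean ± S.E., n = 4.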

[11] = Substrate activity at PYSOCA in human CMEC/D3 cells assessed as transporter-mediated drug uptake measured for 2 mins at 37degC in presence of MPP+; format: ADME, cell-based
[12] = Substrate activity at PYSOCA in human CMEC/D3 cells assessed as Vmax for transporter-mediated drug uptake assessed per mg protein measured for 2 mins at 37degC; format: ADME, cell-based
Method in brief: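 Uptake by hCMEC/D3 cells measured over a range of concentrations at 37 °C for 2 min. Km and Vmax were obtained by fitting to Eq. 1. Mean ± S.E., n = 4.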

[13] = biological target: T1, Histone deacetylase 11 (Homo sapiens) (UniProt Q96DB2); assay: Inhibition of recombinant human full length HDAC11 expressed in baculovirus infected insect cells at 30 uM using HDAC class 2a substrate measured after 30 mins by fluorescence assay relative to control
T1 sequence (whole entry): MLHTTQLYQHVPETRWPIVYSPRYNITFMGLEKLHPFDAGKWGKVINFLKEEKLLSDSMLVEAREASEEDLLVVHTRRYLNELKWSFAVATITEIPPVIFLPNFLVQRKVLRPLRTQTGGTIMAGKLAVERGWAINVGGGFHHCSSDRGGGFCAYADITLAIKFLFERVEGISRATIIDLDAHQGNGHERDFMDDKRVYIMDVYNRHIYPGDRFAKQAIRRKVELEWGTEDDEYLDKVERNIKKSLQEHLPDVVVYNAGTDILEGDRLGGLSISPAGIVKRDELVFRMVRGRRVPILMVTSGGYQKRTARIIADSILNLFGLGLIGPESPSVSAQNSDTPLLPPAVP

[14] = biological target: T2, Polyamine deacetylase HDAC10 (Homo sapiens, UniProt Q969S8); assay: Inhibition of human HDAC10 expressed in baculovirus infected Sf9 insect cells using HDAC substrate 3 measured after 30 mins by fluorescence assay
T2 sequence (Q969S8 whole entry): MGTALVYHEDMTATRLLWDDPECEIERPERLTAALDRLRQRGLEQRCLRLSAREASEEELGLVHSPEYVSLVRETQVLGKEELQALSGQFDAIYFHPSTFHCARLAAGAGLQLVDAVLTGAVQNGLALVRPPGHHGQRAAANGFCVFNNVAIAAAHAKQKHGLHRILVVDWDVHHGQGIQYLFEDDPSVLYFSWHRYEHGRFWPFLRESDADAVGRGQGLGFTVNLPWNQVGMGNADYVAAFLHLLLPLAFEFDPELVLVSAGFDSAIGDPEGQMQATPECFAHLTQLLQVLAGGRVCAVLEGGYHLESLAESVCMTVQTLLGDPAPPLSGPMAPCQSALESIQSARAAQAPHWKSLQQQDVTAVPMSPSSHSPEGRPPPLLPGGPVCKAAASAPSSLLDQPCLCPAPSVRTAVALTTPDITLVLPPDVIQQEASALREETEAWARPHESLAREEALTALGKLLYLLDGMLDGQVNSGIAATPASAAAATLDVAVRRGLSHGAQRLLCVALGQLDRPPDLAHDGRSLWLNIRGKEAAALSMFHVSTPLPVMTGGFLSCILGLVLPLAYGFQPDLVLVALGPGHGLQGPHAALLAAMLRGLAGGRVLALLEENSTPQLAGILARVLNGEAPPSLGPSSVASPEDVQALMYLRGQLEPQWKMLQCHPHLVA

Histone deacetylase 2 = Histone deacetylase 2 (Homo sapiens, UniProt Q92769); assay: Inhibition of recombinant human C-terminal FLAG-tagged HDAC2 expressed in baculovirus infected Sf9 insect cells using HDAC substrate 3 measured after 30 mins by fluorescence assay
Sequence of Histone deacetylase 2 (Q92769 whole entry): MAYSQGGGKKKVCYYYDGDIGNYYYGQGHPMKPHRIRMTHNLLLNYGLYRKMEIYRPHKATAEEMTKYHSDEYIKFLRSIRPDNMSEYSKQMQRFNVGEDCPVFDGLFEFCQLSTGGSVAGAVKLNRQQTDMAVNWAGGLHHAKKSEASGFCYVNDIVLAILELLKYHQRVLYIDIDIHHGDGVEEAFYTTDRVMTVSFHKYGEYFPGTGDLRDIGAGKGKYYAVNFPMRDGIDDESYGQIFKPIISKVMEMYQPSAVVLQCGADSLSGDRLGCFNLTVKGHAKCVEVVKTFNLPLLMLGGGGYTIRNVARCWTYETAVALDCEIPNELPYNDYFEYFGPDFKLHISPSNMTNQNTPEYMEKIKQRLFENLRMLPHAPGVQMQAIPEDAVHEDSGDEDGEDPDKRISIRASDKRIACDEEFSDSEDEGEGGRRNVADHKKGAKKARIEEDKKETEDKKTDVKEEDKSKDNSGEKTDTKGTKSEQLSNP

Sequence of Histone deacetylase 1 (Q13547 whole entry): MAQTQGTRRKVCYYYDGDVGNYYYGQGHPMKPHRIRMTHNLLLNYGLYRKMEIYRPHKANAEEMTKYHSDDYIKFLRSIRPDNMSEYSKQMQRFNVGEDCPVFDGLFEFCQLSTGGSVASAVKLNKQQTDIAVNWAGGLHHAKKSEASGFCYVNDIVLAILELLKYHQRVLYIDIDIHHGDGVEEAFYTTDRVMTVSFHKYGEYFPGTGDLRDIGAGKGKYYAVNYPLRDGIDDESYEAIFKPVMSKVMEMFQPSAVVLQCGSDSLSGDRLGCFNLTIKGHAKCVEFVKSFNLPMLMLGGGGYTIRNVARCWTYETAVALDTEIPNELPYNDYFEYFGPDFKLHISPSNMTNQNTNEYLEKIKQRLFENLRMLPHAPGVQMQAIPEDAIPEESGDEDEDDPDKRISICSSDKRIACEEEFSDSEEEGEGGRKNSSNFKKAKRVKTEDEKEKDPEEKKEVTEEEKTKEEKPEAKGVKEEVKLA

IC50 (Histone deacetylase 1): 1.5 µM | Activity [1]: Not Active | Activity [2]: Active | Activity [3]: Not Active | Activity [4]: Active | inhibition [5]: < 10% | Activity [6]: Not Active | inhibition [7]: < 10% | Activity [8]: Active | Activity [9]: Not Active | Activity [10]: Not Active | Activity [11]: Active | Vmax [12]: 5.17 nmol/min | inhibition [13]: < 10% | IC50 [14]: 15.5 µM | IC50 (Histone deacetylase 2): 5.5 µM
SMILES: COc1ccc(CN(CCN(C)C)c2ccc(C(=O)Nc3ccccc3N)cn2)cc1

Source: ChEMBL document CHEMBL4196230, “Design, Synthesis, and Blood-Brain Barrier Transport Study of Pyrilamine Derivatives as Histone Deacetylase Inhibitors” (ACS Med Chem Lett, 2018)
